Columns and labels:
[1] = tested on: Pseudomonas aeruginosa; assay: Antibacterial activity against Pseudomonas aeruginosa ATCC 9027 assessed as bacterial growth inhibition by CLSI protocol based serial microdilution method; format: functional
[2] = tested on: Pseudomonas aeruginosa; assay: Bactericidal activity against Pseudomonas aeruginosa ATCC 9027 assessed as reduction in colony forming unit at 2.5 ug/ml measured at 2 hrs by time kill assay relative to control; format: functional; design: scale not given: the % may be the effect or the level left; details: dose 2.5 µg/ml
Summary of the method: (§1)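 Overnight Pseudomonas aeruginosa culture adjusted in Mueller–Hinton broth to about 2.5 × 10⁵ CFU/mL. Compound added at 2.5, 5 or 10 µg/mL, then incubated at 37 °C with shaking (580 rpm) for 22 h. Viable colonies counted on plates at 2, 4, 6, 8 and 22 h. Quantification limit 100 CFU/mL; triplicate.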

[3] = tested on: Pseudomonas aeruginosa; assay: Bactericidal activity against Pseudomonas aeruginosa ATCC 9027 assessed as colony forming unit at 10 ug/ml measured at 2 hrs by time kill assay (reference value: 3.6 x 10^5 CFU/ml); format: functional; details: dose 10 µg/ml; summary of the method: as §1
[4] = tested on: Pseudomonas aeruginosa; assay: Bactericidal activity against Pseudomonas aeruginosa ATCC 9027 assessed as colony forming unit at 5 ug/ml measured at 8 hrs by time kill assay (reference value: 2.7 x 10^8 CFU/ml); format: functional; details: dose 5 µg/ml; summary of the method: as §1
[5] = tested on: Pseudomonas aeruginosa; assay: Bactericidal activity against Pseudomonas aeruginosa ATCC 9027 assessed as reduction in colony forming unit at 5 ug/ml measured at 22 hrs by time kill assay relative to control; format: functional; design: scale not given: the % may be the effect or the level left; details: dose 5 µg/ml; summary of the method: as §1
[6] = tested on: Candida albicans; assay: Antifungal activity against Candida albicans CEMTC 34 assessed as concentration required to inhibit visible growth by CLSI protocol based serial microdilution method; format: functional
Summary of the method: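 Candida albicans grown in Sabouraud dextrose broth with two-fold serial compound dilutions from water stocks; final inoculum about 5 × 10⁵ CFU/mL. Incubated at 37 °C with orbital shaking (580 rpm). MIC is the lowest concentration preventing growth, by absorbance at 595 nm. MFC is the lowest concentration with no visible growth. Duplicates in two separate experiments.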

[7] = tested on: Pseudomonas aeruginosa; assay: Bactericidal activity against Pseudomonas aeruginosa ATCC 9027 assessed as colony forming unit at 5 ug/ml measured at 6 hrs by time kill assay (reference value: 10^8 CFU/ml); format: functional; details: dose 5 µg/ml; summary of the method: as §1
[8] = tested on: Staphylococcus aureus; assay: Antibacterial activity against methicillin-resistant Staphylococcus aureus CEMTC 707 assessed as bacterial growth inhibition by CLSI protocol based serial microdilution method; format: functional
[9] = tested on: Pseudomonas aeruginosa; assay: Bactericidal activity against Pseudomonas aeruginosa ATCC 9027 assessed as colony forming unit at 2.5 ug/ml measured at 2 hrs by time kill assay (reference value: 3.6 x 10^5 CFU/ml); format: functional; details: dose 2.5 µg/ml; summary of the method: as §1
[10] = tested on: Pseudomonas aeruginosa; assay: Bactericidal activity against Pseudomonas aeruginosa ATCC 9027 assessed as reduction in colony forming unit at 5 ug/ml measured at 6 hrs by time kill assay relative to control; format: functional; design: scale not given: the % may be the effect or the level left; details: dose 5 µg/ml; summary of the method: as §1
[11] = tested on: Staphylococcus aureus; assay: Bactericidal activity against […] Staphylococcus aureus ATCC 25923 assessed as colony forming unit at 1.25 ug/ml measured at 22 hrs by time kill assay (reference value: 2.9 x 10^9 CFU/ml); format: functional; details: dose 1.25 µg/ml
Summary of the method: (§2)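 S. aureus overnight culture was adjusted in MHB to ~8 × 10⁵ CFU/mL. Compound was added and the mixture incubated at 37 °C with shaking (580 rpm) for 22 h. Aliquots were plated for colony counts at 2, 4, 6, 8 and 22 h, with a quantification limit of 100 CFU/mL. Runs were done in triplicate.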

[12] = tested on: Salmonella typhimurium; assay: Antibacterial activity against Salmonella enterica ATCC 14028 assessed as concentration required to inhibit visible growth by CLSI protocol based serial microdilution method; format: functional, Salmonella enterica subsp. enterica serovar Typhimurium
[13] = Selectivity index, ratio of CC50 for HEK293T cells assessed as reduction in cell viability measured after 24 hrs by MTT assay to MIC for Pseudomonas aeruginosa ATCC 9027 assessed as bacterial growth inhibition by CLSI protocol based serial microdilution method; format: toxicity; details: human, read-out: Selectivity Index
[14] = tested on: Staphylococcus aureus; assay: Antibacterial activity against methicillin-resistant Staphylococcus aureus CEMTC 1695 assessed as bacterial growth inhibition by CLSI protocol based serial microdilution method; format: functional
[15] = tested on: Pseudomonas aeruginosa; assay: Bactericidal activity against Pseudomonas aeruginosa ATCC 9027 assessed as reduction in colony forming unit at 10 ug/ml measured at 6 hrs by time kill assay relative to control; format: functional; design: scale not given: the % may be the effect or the level left; details: dose 10 µg/ml; summary of the method: as §1
[16] = Selectivity index, ratio of CC50 for HEK293T cells assessed as reduction in cell viability measured after 24 hrs by MTT assay to MIC for Escherichia coli ATCC 25922 assessed as bacterial growth inhibition by CLSI protocol based serial microdilution method; format: toxicity; details: human, read-out: Selectivity Index
[17] = tested on: Staphylococcus aureus; assay: Antibacterial activity against methicillin-resistant Staphylococcus aureus CEMTC 1850 assessed as bacterial growth inhibition by CLSI protocol based serial microdilution method; format: functional
[18] = tested on: Staphylococcus aureus; assay: Bactericidal activity against […] Staphylococcus aureus ATCC 25923 assessed as colony forming unit at 2.5 ug/ml measured at 6 hrs by time kill assay (reference value: 1.2 x 10^6 CFU/ml); format: functional; details: dose 2.5 µg/ml; summary of the method: as §2
[19] = Cytotoxicity against MDCK cells assessed as cell death incubated for 48 hrs by MTT assay; format: cell-based, Canis lupus familiaris; details: dog
[20] = tested on: Staphylococcus aureus; assay: Bactericidal activity against […] Staphylococcus aureus ATCC 25923 assessed as colony forming unit at 1.25 ug/ml measured at 6 hrs by time kill assay (reference value: 1.2 x 10^6 CFU/ml); format: functional; details: dose 1.25 µg/ml; summary of the method: as §2
[21] = Selectivity index, ratio of CC50 for HEK293T cells assessed as reduction in cell viability measured after 24 hrs by MTT assay to MIC for Salmonella enterica ATCC 14028 assessed as bacterial growth inhibition by CLSI protocol based serial microdilution method; format: toxicity; details: human, read-out: Selectivity Index
[22] = tested on: Pseudomonas aeruginosa; assay: Bactericidal activity against Pseudomonas aeruginosa ATCC 9027 assessed as reduction in colony forming unit at 10 ug/ml measured at 2 hrs by time kill assay relative to control; format: functional; design: scale not given: the % may be the effect or the level left; details: dose 10 µg/ml; summary of the method: as §1
[23] = Selectivity index, ratio of CC50 for HEK293T cells assessed as reduction in cell viability measured after 24 hrs by MTT assay to MIC for Citrobacter freundii ATCC 8090 assessed as bacterial growth inhibition by CLSI protocol based serial microdilution method; format: toxicity; details: human, read-out: Selectivity Index
[24] = tested on: Salmonella typhimurium; assay: Antibacterial activity against Salmonella enterica ATCC 14028 assessed as bacterial growth inhibition by CLSI protocol based serial microdilution method; format: functional, Salmonella enterica subsp. enterica serovar Typhimurium
[25] = tested on: Staphylococcus aureus; assay: Antibacterial activity against methicillin-resistant Staphylococcus aureus CEMTC 675 assessed as bacterial growth inhibition by CLSI protocol based serial microdilution method; format: functional
[26] = tested on: Staphylococcus aureus; assay: Bactericidal activity against […] Staphylococcus aureus ATCC 25923 assessed as colony forming unit at 2.5 ug/ml measured at 22 hrs by time kill assay (reference value: 2.9 x 10^9 CFU/ml); format: functional; details: dose 2.5 µg/ml; summary of the method: as §2
[27] = Selectivity index, ratio of CC50 for HEK293T cells assessed as reduction in cell viability measured after 24 hrs by MTT assay to MIC for Staphylococcus aureus ATCC 25923 assessed as bacterial growth inhibition by CLSI protocol based serial microdilution method; format: toxicity; details: human, read-out: Selectivity Index

| Compound | MIC [1] | Activity [2] | Activity [3] | Activity [4] | Activity [5] | MFC [6] | Activity [7] | MIC [8] | Activity [9] | Activity [10] | Activity [11] | MBC [12] | selectivity ratio at 24 h [13] | MIC [14] | Activity [15] | selectivity ratio at 24 h [16] | MIC [17] | Activity [18] | CC50 at 48 h [19] | Activity [20] | other results |
| --- | --- | --- | --- | --- | --- | --- | --- | --- | --- | --- | --- | --- | --- | --- | --- | --- | --- | --- | --- | --- | --- |
| CCCCCCCCCCCC[N+]12CC[N+](Cc3ccccc3C[N+]34CC[N+](CCCCCCCCCCCC)(CC3)CC4)(CC1)CC2 | 1.6 µg/mL | >=90% | <100 CFU/ml | <100 CFU/ml | >=99.9% | 6.3 µg/mL | <100 CFU/ml | 0.5 µg/mL | 6800 CFU/ml | >=99.9% | <100 CFU/ml | 3.1 µg/mL | 3 | 1 µg/mL | >=99.9% | 3 | 0.5 µg/mL | <100 CFU/ml | 1.9 µg/mL | <100 CFU/ml | selectivity ratio at 24 h [21]: 3; Activity [22]: ≥ 99.9%; selectivity ratio at 24 h [23]: 3; MIC [24]: 16 µg/mL; MIC [25]: 0.5 µg/mL; Activity [26]: <100 CFU/ml; selectivity ratio at 24 h [27]: 7 |
| CCCCCCCCCCCC[N+]12CC[N+](CCC[N+]34CC[N+](CCCCCCCCCCCC)(CC3)CC4)(CC1)CC2 | 1.6 µg/mL | >=99.9% | <100 CFU/ml | <100 CFU/ml | >=99.9% | 6.3 µg/mL | <100 CFU/ml | 0.5 µg/mL | 330 CFU/ml | >=99.9% | <100 CFU/ml | 3.1 µg/mL | 4 | 1 µg/mL | >=99.9% | 4 | 1 µg/mL | <100 CFU/ml | 12.8 µg/mL | <100 CFU/ml | selectivity ratio at 24 h [21]: 4; Activity [22]: >=99.9%; selectivity ratio at 24 h [23]: 4; MIC [24]: 1.6 µg/mL; MIC [25]: 0.5 µg/mL; Activity [26]: <100 CFU/ml; selectivity ratio at 24 h [27]: 22 |

From ChEMBL document CHEMBL4715780, “Biological evaluation of tetracationic compounds based on two 1,4-diazabicyclo[2.2.2]octane moieties connected by different linkers” (Bioorg Med Chem, 2016)
